Calls of active or inactive are those of the source. The calls are words filed in the database; no cut-off is given here.
Legend:
SW-620 = assay: Growth inhibition of human SW620 cells after 48 hrs by SRB assay; type: functional
SK-BR-3 [1] = assay: Cell cycle arrest in human SK-BR-3 cells assessed as accumulation at G2/M phase at 5 uM after 24 hrs using propidium iodide staining by FACS analysis; type: functional
In short: (§1)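 SKBR-3 cells in RPMI1640 with 10% heat-inactivated FBS at 37 °C and 5% CO₂ were treated for the stated times. Cells were fixed overnight in 70% EtOH at −20 °C, then stained with propidium iodide buffer (38 mM sodium citrate pH 7.5, 69 µM PI, 120 µg/mL RNase A) for 15 min at room temperature in the dark. Up to 1×10⁴ gated cells were analyzed by flow cytometry, giving percent distribution per phase.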

SK-BR-3 [2] = assay: Cell cycle arrest in human SK-BR-3 cells assessed as accumulation at G2/M phase at 0.10 uM after 18 hrs using propidium iodide staining by FACS analysis; type: functional; in short: as §1
IGROV-1 = assay: Growth inhibition of human IGROV1 cells after 48 hrs by SRB assay; type: functional
SF-295 = assay: Growth inhibition of human SF295 cells after 48 hrs by SRB assay; type: functional
Mus musculus = assay: Toxicity in BALB/c athymic nu/nu mouse xenografted with human HT-29 cells assessed as effect on body weight at 5 mg/kg/day, ip administered 5 times per week for 3 weeks; type: organism-based; parameters: route intraperitoneal; details: in vivo, 504 h
In short: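 BALB/c nu/nu mice, three per group, each inoculated s.c. with HT29 cells in Matrigel at two sites. Dosing began once tumors reached about 200 mm³: 5 mg/kg/d i.p., five times weekly for three weeks, in sesame oil with 1% DMSO. Controls received vehicle only. Body weight was recorded weekly.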

SK-BR-3 [3] = assay: Cell cycle arrest in human SK-BR-3 cells assessed as accumulation at G1 phase at 0.10 uM after 24 hrs using propidium iodide staining by FACS analysis; type: functional; in short: as §1
SK-OV-3 = assay: Growth inhibition of human SKOV3 cells after 48 hrs by SRB assay; type: functional
SK-BR-3 [4] = assay: Cell cycle arrest in human SK-BR-3 cells assessed as accumulation at S phase at 5 uM after 3 hrs using propidium iodide staining by FACS analysis; type: functional
SK-BR-3 [5] = assay: Cell cycle arrest in human SK-BR-3 cells assessed as accumulation at S phase at 0.50 uM after 6 hrs using propidium iodide staining by FACS analysis; type: functional
SK-BR-3 [6] = assay: Cell cycle arrest in human SK-BR-3 cells assessed as accumulation at S phase at 0.25 uM after 24 hrs using propidium iodide staining by FACS analysis; type: functional
HT-29 [7] = assay: Growth inhibition of human HT-29 cells after 48 hrs by SRB assay; type: functional
SK-BR-3 [8] = assay: Cell cycle arrest in human SK-BR-3 cells assessed as accumulation at Sub-G1 phase at 0.50 uM after 24 hrs using propidium iodide staining by FACS analysis; type: functional
SK-BR-3 [9] = assay: Cell cycle arrest in human SK-BR-3 cells assessed as accumulation at G1 phase at 5 uM after 3 hrs using propidium iodide staining by FACS analysis; type: functional; in short: as §1
HCT-15 = assay: Growth inhibition of human HCT15 cells after 48 hrs by SRB assay; type: functional
HT-29 [10] = assay: Antitumor activity against human HT-29 cells xenografted in BALB/c athymic nu/nu mouse assessed as decrease in tumor size at 5 mg/kg/day, ip administered 5 times per week for 3 weeks; type: functional, organism-based
In short: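 Athymic BALB/c nu/nu mice received s.c. HT29 cells in Matrigel, 200 µL per site at two flank sites. Treatment started at ~200 mm³: 5 mg/kg/d i.p., five times weekly for three weeks, in 1% DMSO/sesame oil; controls got vehicle. Three mice per group. Tumors were measured twice weekly by caliper, volume = width²×length/2. Tumors were excised and weighed at the end.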

M14 = assay: Growth inhibition of human M14 cells after 48 hrs by SRB assay; type: functional
MDA-MB-231 = assay: Growth inhibition of human MDA-MB-231 cells after 48 hrs by SRB assay; type: functional
[11] = AUC (0 to t) in Sprague-Dawley rat at 20 mg/kg, ip; type: ADME, organism-based; parameters: dose 20 mg/kg, route intraperitoneal; details: plasma
In short: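 Male Sprague–Dawley rats (300–350 g), n=3, fasted overnight with water available, given a single 20 mg/kg i.p. dose in PBS with 0.1% Tween80 and 20% DMSO. Blood drawn into heparinized tubes at 0, 0.25, 0.5, 1, 2, 4, 8 and 24 h. Plasma measured by LC-MS/MS against an internal standard. Parameters from non-compartmental analysis.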

NCI-H522 = assay: Growth inhibition of human NCI-H522 cells after 48 hrs by SRB assay; type: functional
SK-BR-3 [12] = assay: Cell cycle arrest in human SK-BR-3 cells assessed as accumulation at Sub-G1 phase at 0.25 uM after 3 hrs using propidium iodide staining by FACS analysis; type: functional
SK-BR-3 [13] = assay: Cell cycle arrest in human SK-BR-3 cells assessed as accumulation at G1 phase at 0.50 uM after 6 hrs using propidium iodide staining by FACS analysis; type: functional; in short: as §1
SK-BR-3 [14] = assay: Cell cycle arrest in human SK-BR-3 cells assessed as accumulation at G2/M phase at 0.25 uM after 6 hrs using propidium iodide staining by FACS analysis; type: functional; in short: as §1
KM12 = assay: Growth inhibition of human KM12 cells after 48 hrs by SRB assay; type: functional
SK-BR-3 [15] = assay: Cell cycle arrest in human SK-BR-3 cells assessed as accumulation at G2/M phase at 5 uM after 6 hrs using propidium iodide staining by FACS analysis; type: functional; in short: as §1
UACC-62 = assay: Growth inhibition of human UACC62 cells after 48 hrs by SRB assay; type: functional
SK-BR-3 [16] = assay: Cell cycle arrest in human SK-BR-3 cells assessed as accumulation at S phase at 0.50 uM after 3 hrs using propidium iodide staining by FACS analysis; type: functional
SK-BR-3 [17] = assay: Cell cycle arrest in human SK-BR-3 cells assessed as accumulation at G1 phase at 0.50 uM after 12 hrs using propidium iodide staining by FACS analysis; type: functional; in short: as §1

Cc1ccc(C)c(COc2cc(NC(=O)c3ccc4c(c3)OCO4)ccc2N(C)S(C)(=O)=O)c1
growth inhibition (GI) (SW-620): Dose-dependent effect | GI50 (SW-620; SW-620, 48 h): 0.112 µM | TGI (SW-620; SW-620, 48 h): > 100 µM | CC50 (SW-620; SW-620, 48 h, read-out: LC50 (the source's name)): > 100 µM | Activity (SK-BR-3 [1]): 28.29% | Activity (SK-BR-3 [2]): 9.71% | growth inhibition (GI) (IGROV-1): Dose-dependent effect | GI50 (IGROV-1; IGROV-1, 48 h): 0.237 µM | TGI (IGROV-1; IGROV-1, 48 h): > 100 µM | CC50 (IGROV-1; IGROV-1, 48 h, read-out: LC50 (the source's name)): > 100 µM | growth inhibition (GI) (SF-295): Dose-dependent effect | GI50 (SF-295; SF-295, 48 h): 0.0983 µM | TGI (SF-295; SF-295, 48 h): 0.626 µM | CC50 (SF-295; SF-295, 48 h, read-out: LC50 (the source's name)): > 100 µM | Activity (Mus musculus): Non-toxic | Activity (SK-BR-3 [3]): 67.9% | growth inhibition (GI) (SK-OV-3): Dose-dependent effect | GI50 (SK-OV-3; SK-OV-3, 48 h): 0.285 µM | TGI (SK-OV-3; SK-OV-3, 48 h): > 100 µM | CC50 (SK-OV-3; SK-OV-3, 48 h, read-out: LC50 (the source's name)): > 100 µM | Activity (SK-BR-3 [4]): 16.49% | Activity (SK-BR-3 [5]): 14.73% | Activity (SK-BR-3 [6]): 10.87% | growth inhibition (GI) (HT-29 [7]): Dose-dependent effect | GI50 (HT-29 [7]; HT-29, 48 h): 0.0772 µM | TGI (HT-29 [7]; HT-29, 48 h): 0.419 µM | CC50 (HT-29 [7]; HT-29, 48 h, read-out: LC50 (the source's name)): > 100 µM | Activity (SK-BR-3 [8]): 27.94% | Activity (SK-BR-3 [9]): 69.09% | growth inhibition (GI) (HCT-15): Dose-dependent effect | GI50 (HCT-15; HCT-15, 48 h): 0.289 µM | TGI (HCT-15; HCT-15, 48 h): > 100 µM | CC50 (HCT-15; HCT-15, 48 h, read-out: LC50 (the source's name)): > 100 µM | Activity (HT-29 [10]): Active | growth inhibition (GI) (M14): Dose-dependent effect | GI50 (M14; M14, 48 h): 0.0757 µM | TGI (M14; M14, 48 h): 0.669 µM | CC50 (M14; M14, 48 h, read-out: LC50 (the source's name)): > 100 µM | growth inhibition (GI) (MDA-MB-231): Dose-dependent effect | GI50 (MDA-MB-231; MDA-MB-231, 48 h): 0.256 µM | TGI (MDA-MB-231; MDA-MB-231, 48 h): 0.926 µM | CC50 (MDA-MB-231; MDA-MB-231, 48 h, read-out: LC50 (the source's name)): > 100 µM | AUC(0-t) [11]: 16.3 µg·h/mL | growth inhibition (GI) (NCI-H522): Dose-dependent effect | GI50 (NCI-H522; NCI-H522, 48 h): 0.0335 µM | TGI (NCI-H522; NCI-H522, 48 h): 0.24 µM | CC50 (NCI-H522; NCI-H522, 48 h, read-out: LC50 (the source's name)): > 100 µM | Activity (SK-BR-3 [12]): 3.23% | Activity (SK-BR-3 [13]): 67.1% | Activity (SK-BR-3 [14]): 9.32% | growth inhibition (GI) (KM12): Dose-dependent effect | GI50 (KM12; KM12, 48 h): 0.0855 µM | TGI (KM12; KM12, 48 h): 1.13 µM | CC50 (KM12; KM12, 48 h, read-out: LC50 (the source's name)): > 100 µM | Activity (SK-BR-3 [15]): 17.19% | growth inhibition (GI) (UACC-62): Dose-dependent effect | GI50 (UACC-62; UACC-62, 48 h): 0.414 µM | TGI (UACC-62; UACC-62, 48 h): > 100 µM | CC50 (UACC-62; UACC-62, 48 h, read-out: LC50 (the source's name)): > 100 µM | Activity (SK-BR-3 [16]): 17.76% | Activity (SK-BR-3 [17]): 63.15%

From ChEMBL document CHEMBL1932938, “From COX-2 inhibitor nimesulide to potent anti-cancer agent: synthesis, in vitro, in vivo and pharmacokinetic evaluation” (Eur J Med Chem, 2012)
